Bioassay records: PubChem BioAssay, several laboratories
Shown are actives, neighbours in structure and some others; about 2.1% of the full set was active somewhere.
GSK3 alpha inh: inhibitors of human GSK-3 alpha kinase | ADP-Glo luminescence, 60 min | P49840 | 320,000 compounds, 0.1% hits | inhibition, % at 10 µM | AID 2650;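 active means more than half of replicates show inhibition above 20%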;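 further: GST-tagged GSK-3 alpha with peptide substrate and 25 µM ATP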
GSK3beta inhib: inhibitors of human GSK3beta kinase | 300,000 compounds, 0.038% hits | activity score (negative = inhibition), % at 10 µM | AID 2097 | GST-GSK3beta kinase, ADP-Glo luminescence, 60 min; hits give low values | P49841;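 active means more than half of replicate wells score below -50%, meaning over 50% inhibition versus plate controls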
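Test system: GST-fused GSK3beta enzyme, cell-free | Quantity: 1.6 ng GST-GSK3beta enzyme per well | Reagent: 25 µM ATP with peptide substrate | Schedule: 60 min enzyme reaction, room temperature | Signal: Luminescent ADP-Glo measurement of ADP formed | Read-out basis: Score relative to plate controls | Control set: DMSO and 20 µM GW8510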
STK33 inh: inhibitors of human STK33 kinase | purified STK33, MBP phosphorylation, ADP-Glo luminescence | inhibition, % at 10 µM | 320,000 compounds, 0.073% hits | AID 2661;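 active means inhibition at or above 25%, using the most active replicate where run in duplicate; inactive means inhibition below 25%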
Target sequence (Q9BYT3 whole entry, looked up): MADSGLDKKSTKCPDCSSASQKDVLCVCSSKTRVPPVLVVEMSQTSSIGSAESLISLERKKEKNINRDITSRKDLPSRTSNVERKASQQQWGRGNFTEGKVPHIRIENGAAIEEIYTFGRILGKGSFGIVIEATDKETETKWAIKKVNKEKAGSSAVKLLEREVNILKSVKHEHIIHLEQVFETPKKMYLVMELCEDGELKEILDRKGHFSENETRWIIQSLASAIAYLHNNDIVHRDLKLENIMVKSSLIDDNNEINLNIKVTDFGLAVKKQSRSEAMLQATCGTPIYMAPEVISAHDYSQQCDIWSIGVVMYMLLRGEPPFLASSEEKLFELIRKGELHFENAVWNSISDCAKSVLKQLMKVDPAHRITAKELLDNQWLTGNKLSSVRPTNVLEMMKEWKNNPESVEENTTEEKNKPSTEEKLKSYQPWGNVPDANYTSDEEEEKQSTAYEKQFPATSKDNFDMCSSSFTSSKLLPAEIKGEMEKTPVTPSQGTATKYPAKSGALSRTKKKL
MEKK2 mut-MEK5: signal of MEK5 binding to mutant human MEKK2 PB1 domain | percent response, % at 10 µM | 290,000 compounds, 0.35% hits | bead flow cytometry, Alexa488-MEK5 binding to MEKK2 mutant; in the data active means percent response above about 24%, passing the limit was not always enough
MEKK3 PB1 HTS: raises or lowers MEK5 binding to the human MEKK3 PB1 domain; 290,000 compounds, 1.4% hits; Q99759; binding response (% of control), % at 10 µM; bead-based flow cytometry, Alexa488-MEK5 binding to MEKK3; actives lie on both sides; 0 = blocked by unlabeled MEK5, 100 = vehicle;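 active means binding response more than 3 SD above or below the average of its plate-row segment, actives on both sides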;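 further: Alexa488 bead fluorescence after subtracting the streptavidin-only scavenger bead signal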
MEKK2wt PB1 HTS: raises or lowers MEK5 binding to wildtype human MEKK2 PB1 domain; Q9Y2U5; bead flow cytometry, Alexa488-MEK5 binding to MEKK2 WT; actives lie on both sides; binding response (% of control), % at 10 µM; 290,000 compounds, 1.1% hits; AID 1531; in the data active means binding response below about 67% or above about 130%
Each line names hits and unclear results; the compound was inactive in the other large screens; [ ] = dose if it differs, or a comment.

COc1ccc(/C=C(\NC(=O)c2ccccc2)C(=O)N/N=C/c2sccc2C)cc1	none
CCCCCCn1c(N2CCC(C(N)=O)CC2)nc2c1c(=O)[nH]c(=O)n2C	none
CCOc1ccc(-c2ccc(SC)nn2)cc1	STK33 inh 31
O=C(NCCC1=CCCCC1)c1cc(-c2ccncc2)nc2ccccc12	none
O=c1c(-c2c(O)cc(O)c3c2O[C@H](c2ccc(O)cc2)CC3)c(-c2ccc(O)cc2)oc2cc(O)cc(O)c12	STK33 inh 25.3 (no result: GSK3beta inhib, MEKK2 mut-MEK5, MEKK3 PB1 HTS, MEKK2wt PB1 HTS)
COc1ccccc1C1CC(c2ccc(F)cc2)Nc2ncnn21 (stereo not given)	none
NS(=O)(=O)c1ccc(CNC(=S)NC2CCCCC2)cc1	none
CCC1C(=O)Nc2ccccc2N1C(=O)COc1ccccc1 (stereo not given)	none
CCOC(=O)C1CCN(c2ccc(Cl)nn2)CC1	MEKK2wt PB1 HTS -3.0
Cc1cc(C)c(C)c(S(=O)(=O)N[C@@H](C)C(=O)OCC(=O)NC2CCCC(C)C2C)c1C (stereo not given in full)	none (no result: GSK3beta inhib, MEKK2 mut-MEK5, MEKK3 PB1 HTS, MEKK2wt PB1 HTS)
Cc1ccc(C(=O)c2cc([N+](=O)[O-])ccc2N2CCOCC2)cc1C	MEKK3 PB1 HTS 144
COc1cccc(NC(=O)N2CCCC2C(=O)NC23CC4CC(CC(C4)C2)C3)c1 (stereo not given)	none
CC(=O)N1CCc2c(sc(NC(=O)CN3C(=O)c4ccccc4C3=O)c2C(N)=O)C1	GSK3beta inhib -52
O=C(c1cc(-c2cccs2)nn1-c1ccccc1)N1CCN(S(=O)(=O)c2ccccc2)CC1	none (no result: MEKK2 mut-MEK5, MEKK3 PB1 HTS, MEKK2wt PB1 HTS)
CN(C)CCCNc1nc(N)c([N+](=O)[O-])c(NCCO)n1	GSK3 alpha inh 50
N#C/C(=C/c1cn(-c2ccccc2)nc1-c1cccc(OCc2ccc(F)cc2)c1)C(=O)NCCCn1ccnc1	MEKK3 PB1 HTS 172
Cc1ccccc1N1CCN(C2CCCN(C(=O)c3cnsn3)C2)CC1 (stereo not given)	MEKK3 PB1 HTS 77[inhibitor], MEKK2wt PB1 HTS 65[inhibitor]
Cc1nn2c(Nc3ccccc3)c3c(nc2c1-c1ccccc1)CCC3	MEKK3 PB1 HTS 176.0
Cc1ccc(C)c(NC(=O)CN(C)C(=O)c2ccccc2OCc2ccc(Cl)cc2)c1	none (no result: MEKK2 mut-MEK5, MEKK3 PB1 HTS, MEKK2wt PB1 HTS)
O=S(=O)(O)c1cccc(N=Nc2c(O)ccc3ccccc23)c1	STK33 inh 60.4
COc1cc2ncnc(NCc3cccc(Cl)c3)c2cc1OC	MEKK2wt PB1 HTS 138.0
CCN1C(=O)CC(c2ccccc2)N(C2CCCC2)c2nc(Nc3ccc(C(=O)NC4CCN(C)CC4)cc3OC)ncc21 (stereo not given)	STK33 inh 47 (no result: GSK3beta inhib, MEKK2 mut-MEK5, MEKK3 PB1 HTS, MEKK2wt PB1 HTS)
Cc1ccnc(NC(=O)c2cnc(Cl)c(Cl)c2)c1	none
Cc1nn2c(NC(C)C)c3c(nc2c1-c1ccccc1)CCC3	none
CC(=O)N1CCCC1(C(=O)O)c1ccccc1 (stereo not given)	MEKK2wt PB1 HTS -3.0
O=C(O/N=C(\c1ccccc1)c1ccncc1)c1ccccc1F	MEKK2wt PB1 HTS -8.0
CN(CC(=O)Nc1ccccc1C(F)(F)F)CC(=O)N1CCCCCC1	none (no result: GSK3beta inhib, MEKK2 mut-MEK5, MEKK3 PB1 HTS, MEKK2wt PB1 HTS)
O=C(Nc1ccc(Nc2ccncc2)cc1)c1ccc(Nc2ccnc3ccc([N+](=O)[O-])cc23)cc1[N+](=O)[O-]	MEKK3 PB1 HTS 13[inhibitor], MEKK2wt PB1 HTS 28[inhibitor]
CCc1ccc(-c2cnc3nc[nH]c(=O)c3n2)cc1	none (no result: MEKK2 mut-MEK5, MEKK3 PB1 HTS, MEKK2wt PB1 HTS)
CCCCCc1cc(=O)oc2c(C(CCN3CCN(c4ccccc4)CC3)c3ccc4c(c3)OCO4)c(OC)cc(OC)c12 (stereo not given)	none
Nc1ncc(-c2ccccc2)c(-c2ccc(O)cc2O)n1	GSK3 alpha inh 60
Cc1cc(C)c2c(=O)[nH]c(SCC(=O)Nc3ccccc3)nc2n1	none
COc1ccc(-c2nn(-c3ccccc3)cc2/C=N/O)cc1OC	GSK3 alpha inh 73, GSK3beta inhib -56
OCCN1CCN(C(c2cccs2)c2ccc3cccnc3c2O)CC1 (stereo not given)	MEKK2wt PB1 HTS 68[inhibitor] (no result: GSK3 alpha inh, GSK3beta inhib, STK33 inh)
O=C(/C=C/c1ccc([N+](=O)[O-])cc1)Nc1ncc([N+](=O)[O-])s1	none (no result: GSK3 alpha inh, GSK3beta inhib, STK33 inh)
CCOc1cc(/C=C(\C#N)c2[nH]nc(N)c2C#N)ccc1O	STK33 inh 35
Cc1cccc(-n2nnc3c(=O)n(Cc4ccccn4)cnc32)c1	none
O=C(N=C1SC2CS(=O)(=O)CC2N1c1cc(Cl)ccc1Cl)C1CCCO1 (stereo not given)	none
Cc1ccsc1C1C2=C(CCCC2=O)Nc2ncnn21 (stereo not given)	none
N#C/C(=C/C=C/c1ccccc1)C(=O)Nc1ccccc1	STK33 inh 16 (no result: GSK3beta inhib)
COc1c(OC)c(O)c2c(=O)cc(-c3c(O)cccc3O)oc2c1OC	none
COc1ccc(CC(=O)N2CCN(S(=O)(=O)c3cc(Cl)ccc3Cl)CC2)cc1	none (no result: GSK3beta inhib, MEKK2 mut-MEK5, MEKK3 PB1 HTS, MEKK2wt PB1 HTS)
CN(CCCC[C@H](CNCc1ccc(-c2ccccc2)cc1)N1C[C@H](c2ccccc2)N(CCc2ccc(Cl)c(Cl)c2)C(=O)C1=O)Cc1ccc(-c2ccccc2)cc1	MEKK2 mut-MEK5 78, MEKK2wt PB1 HTS 228 (no result: GSK3 alpha inh, GSK3beta inhib, STK33 inh)
N#C/C(=C(/O)c1ccco1)c1nc2ccccc2[nH]1	STK33 inh 28.6
Cc1ccc(/C=N/Nc2ccnc3cc(Cl)ccc23)c(C)c1	MEKK2wt PB1 HTS 167
CCOc1ccc2nc(N(CCN(C)C)C(=O)c3cc4ccccc4cc3OC)sc2c1	MEKK2wt PB1 HTS 137
CN(Cc1nc2c(s1)CCCC2)C(=O)CCc1nnc(-c2ccc3c(c2)OCO3)o1	GSK3 alpha inh 58
O=C(CSc1ccccc1)Nc1ccc2c(c1)C(=O)NC2=O	GSK3 alpha inh 60.4
Nc1nn(-c2ccccc2)c(N)c1N=Nc1ccccc1F	MEKK3 PB1 HTS 129
Cc1cccc(N/C(N)=N/c2nc(CSc3ccc(Cl)cc3)cc(=O)[nH]2)c1	none
COc1cccc2cc(C(=O)NCc3ccc(C)cc3)c(=O)oc12	none
Cc1[nH]nc2c1C(c1ccc(N(C)C)cc1)C1=C(CC(C)(C)CC1=O)N2 (stereo not given)	none
Cc1ccc(/C=C/C(=O)OCC(=O)Nc2cccc(S(=O)(=O)N(C)C)c2)o1	MEKK2wt PB1 HTS 10
COC(=O)c1ccccc1NC(=O)N1CCN(C/C=C/c2ccccc2)CC1	STK33 inh 32.4
COc1ccc(N2CCN(C(=O)C(=O)c3cn(CC(=O)N4CCCCCC4)c4ccccc34)CC2)cc1	MEKK2wt PB1 HTS -5.0
c1cncc(-c2nc(NCc3cccs3)c3ccccc3n2)c1	none
CCOc1ccc(NCc2cccn2-c2nnc(N3CCC(C(=O)NCCCN4CC(C)CC(C)C4)CC3)s2)cc1 (stereo not given)	MEKK2wt PB1 HTS 137
CCn1nc(C)c(NC(=O)CC23CC4CC(CC(C4)C2)C3)c1C	none
COC(=O)c1ccc(N2CCN(S(=O)(=O)c3ccc(C)cc3)CC2)c([N+](=O)[O-])c1	none
CCOC(=O)c1c(CC(C)C)csc1/N=C/C1C(=O)CCCC1=O	none
COc1cccc(O)c1CN1CCC(Oc2ccc(C(=O)NCc3ccccn3)cc2)CC1	none
